Measured values as given in ChEMBL document CHEMBL1122663, “Oligonucleotide structural parameters that influence binding of 5'-O-triphosphoadenylyl-(2'----5')-adenylyl-(2'----5')-adenosine to the 5'-O-triphosphoadenylyl-(2'----5')-adenylyl-(2'----5')-adenosine dependent endoribonuclease: chain length, phosphorylation state, and heterocyclic base” (J Med Chem, 1984).

Legend:
[1] = biological target: T1, 2-5A-dependent ribonuclease (Mus musculus) (UniProt Q05921); experiment: Molar concentration required to displace 50% of the radiolabeled probe from 2-5A (Adenosine dependent endoribonuclease) in endonuclease-nitrocellulose complex
T1 sequence (whole entry): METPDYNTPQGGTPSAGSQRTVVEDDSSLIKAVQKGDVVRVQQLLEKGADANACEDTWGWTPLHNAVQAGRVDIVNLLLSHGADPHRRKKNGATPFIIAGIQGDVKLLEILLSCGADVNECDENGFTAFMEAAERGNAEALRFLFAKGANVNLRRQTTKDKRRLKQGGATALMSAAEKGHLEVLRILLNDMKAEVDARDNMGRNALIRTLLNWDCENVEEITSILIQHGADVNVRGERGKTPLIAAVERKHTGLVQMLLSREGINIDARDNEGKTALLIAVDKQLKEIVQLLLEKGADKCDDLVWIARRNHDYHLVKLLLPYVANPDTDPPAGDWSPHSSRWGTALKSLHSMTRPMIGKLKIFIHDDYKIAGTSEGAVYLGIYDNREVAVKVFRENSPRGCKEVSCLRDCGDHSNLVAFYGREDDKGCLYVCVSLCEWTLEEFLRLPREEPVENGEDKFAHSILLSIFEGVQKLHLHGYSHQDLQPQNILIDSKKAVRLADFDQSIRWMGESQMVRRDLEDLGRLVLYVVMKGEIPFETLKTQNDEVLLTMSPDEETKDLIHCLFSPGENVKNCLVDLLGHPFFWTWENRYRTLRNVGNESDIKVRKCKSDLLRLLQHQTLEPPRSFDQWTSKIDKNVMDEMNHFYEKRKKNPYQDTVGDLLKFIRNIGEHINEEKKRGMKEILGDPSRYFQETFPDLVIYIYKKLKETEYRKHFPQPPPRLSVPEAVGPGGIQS
How it was run: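 Radiobinding assay of Knight et al. on the 2-5A-dependent endoribonuclease from mouse L cells. Oligomer is added against the radiolabeled probe ppp5'A2'p5'A2'p5'A2'p5'A3'[³²P]p5'C3'p. The value is the oligomer concentration that prevents 50% of the added probe from binding the endonuclease.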

[2] = biological target: T1, 2-5A-dependent ribonuclease (Mus musculus); experiment: Molar concentration needed to give 50% prevention of 2-5A (Adenosine dependent endoribonuclease)

| SMILES | Concentration [1] | Concentration [2] |
| --- | --- | --- |
| O=c1ccn(C2O[C@H](COP(=O)(O)O[C@H]3C(n4ccc(=O)[nH]c4=O)O[C@H](COP(=O)(O)O[C@H]4C(n5ccc(=O)[nH]c5=O)O[C@H](COP(=O)(O)O)[C@H]4O)[C@H]3O)[C@@H](O)[C@H]2O)c(=O)[nH]1 (some centres undefined) | 1.1e-06 | > 0.0001 |
| Nc1ncnc2c1ncn2[C@@H]1O[C@H](COP(=O)(O)O[C@@H]2[C@H](O)[C@@H](COP(=O)(O)O[C@@H]3[C@H](O)[C@@H](COP(=O)(O)O[C@@H]4[C@H](O)[C@@H](COP(=O)(O)O)O[C@H]4n4cnc5c(N)ncnc54)O[C@H]3n3cnc4c(N)ncnc43)O[C@H]2n2cnc3c(N)ncnc32)[C@@H](O)[C@H]1O | 7e-10 | 1e-06 |
| O=P(O)(O)OP(=O)(O)OP(=O)(O)OCC1OC(n2cnc3c(O)ncnc32)C(OP(=O)(O)OCC2OC(n3cnc4c(O)ncnc43)C(OP(=O)(O)OC[C@H]3OC(n4cnc5c(O)ncnc54)[C@H](O)[C@@H]3O)C2O)C1O (some centres undefined) | 2.6e-07 | > 0.00013 |
| Nc1ncnc2c1ncn2C1O[C@H](COP(=O)(O)O[C@H]2C(n3cnc4c(N)ncnc43)O[C@H](COP(=O)(O)O[C@H]3C(n4cnc5c(N)ncnc54)O[C@H](COP(=O)(O)O[C@H]4C(n5cnc6c(N)ncnc65)O[C@H](COP(=O)(O)O[C@H]5C(n6cnc7c(N)ncnc76)O[C@H](COP(=O)(O)O[C@H]6C(n7cnc8c(N)ncnc87)O[C@H](COP(=O)(O)O)[C@H]6O)[C@H]5O)[C@H]4O)[C@H]3O)[C@H]2O)[C@@H](O)[C@H]1O (some centres undefined) | 1e-09 | – |
| Nc1ncnc2c1ncn2C1O[C@H](COP(=O)(O)O[C@H]2C(n3cnc4c(N)ncnc43)O[C@H](COP(=O)(O)O[C@H]3C(n4cnc5c(N)ncnc54)O[C@H](COP(=O)(O)O[C@H]4C(n5cnc6c(N)ncnc65)O[C@H](COP(=O)(O)O[C@H]5C(n6cnc7c(N)ncnc76)O[C@H](CO)[C@H]5O)[C@H]4O)[C@H]3O)[C@H]2O)[C@@H](O)[C@H]1O (some centres undefined) | 1.3e-08 | 7e-06 |
| Nc1ncnc2c1ncn2C1OC(CO)C(O)C1OP(=O)(O)OC[C@H]1OC(n2cnc3c(N)ncnc32)[C@H](O)[C@@H]1O (some centres undefined) | – | > 0.001 |
| Nc1ncnc2c1ncn2[C@@H]1O[C@H](COP(=O)(O)O[C@@H]2[C@H](O)[C@@H](COP(=O)(O)O)O[C@H]2n2cnc3c(N)ncnc32)[C@@H](O)[C@H]1OP(=O)(O)O | 4e-07 | – |
| Nc1ncnc2c1ncn2C1O[C@H](COP(=O)(O)O[C@H]2C(n3cnc4c(N)ncnc43)O[C@H](COP(=O)(O)O[C@H]3C(n4cnc5c(N)ncnc54)O[C@H](COP(=O)(O)O[C@H]4C(n5cnc6c(N)ncnc65)O[C@H](COP(=O)(O)O[C@H]5C(n6cnc7c(N)ncnc76)O[C@H](COP(=O)(O)O[C@H]6C(n7cnc8c(N)ncnc87)O[C@H](CO)[C@H]6O)[C@H]5O)[C@H]4O)[C@H]3O)[C@H]2O)[C@@H](O)[C@H]1O (some centres undefined) | 1.3e-08 | – |
| Nc1ncnc2c1ncn2[C@@H]1O[C@H](COP(=O)(O)O[C@@H]2[C@H](O)[C@@H](COP(=O)(O)O)O[C@H]2n2cnc3c(N)ncnc32)[C@@H](OP(=O)(O)O)[C@H]1O | 4e-06 | – |
| Nc1ncnc2c1ncn2C1O[C@H](COP(=O)(O)O[C@H]2C(n3cnc4c(N)ncnc43)O[C@H](COP(=O)(O)O[C@H]3C(n4cnc5c(N)ncnc54)O[C@H](COP(=O)(O)O[C@H]4C(n5cnc6c(N)ncnc65)O[C@H](COP(=O)(O)O[C@H]5C(n6cnc7c(N)ncnc76)O[C@H](COP(=O)(O)O)[C@H]5O)[C@H]4O)[C@H]3O)[C@H]2O)[C@@H](O)[C@H]1O (some centres undefined) | 9e-10 | 5e-07 |
| Nc1ncnc2c1ncn2C1O[C@H](COP(=O)(O)O[C@H]2C(n3cnc4c(N)ncnc43)O[C@H](COP(=O)(O)O)[C@H]2O)[C@@H](O)[C@H]1O (some centres undefined) | 2e-05 | > 0.0002 |
| Nc1ccn(C2O[C@H](COP(=O)(O)O[C@H]3C(n4ccc(N)nc4=O)O[C@H](COP(=O)(O)O[C@H]4C(n5ccc(N)nc5=O)O[C@H](COP(=O)(O)O)[C@H]4O)[C@H]3O)[C@@H](O)[C@H]2O)c(=O)n1 (some centres undefined) | 3.3e-06 | > 0.0001 |

Continued, values first:

| Concentration [1] | Concentration [2] | SMILES |
| --- | --- | --- |
| 2e-09 | – | Nc1ncnc2c1ncn2[C@@H]1O[C@H](COP(=O)(O)O[C@@H]2[C@H](O)[C@@H](COP(=O)(O)O[C@@H]3[C@H](O)[C@@H](COP(=O)(O)O)O[C@H]3n3cnc4c(N)ncnc43)O[C@H]2n2cnc3c(N)ncnc32)[C@@H](O)[C@H]1O (stereo in doubt; 11) |
| 5e-10 | – | Nc1ncnc2c1ncn2[C@@H]1O[C@H](COP(=O)(O)O[C@@H]2[C@H](O)[C@@H](COP(=O)(O)O[C@@H]3[C@H](O)[C@@H](COP(=O)(O)OP(=O)(O)OP(=O)(O)O)O[C@H]3n3cnc4c(N)ncnc43)O[C@H]2n2cnc3c(N)ncnc32)[C@@H](O)[C@H]1O |
| 3.3e-06 | > 0.0001 | O=P(O)(O)OC[C@H]1OC(n2cnc3c(O)ncnc32)[C@H](OP(=O)(O)OC[C@H]2OC(n3cnc4c(O)ncnc43)[C@H](OP(=O)(O)OC[C@H]3OC(n4cnc5c(O)ncnc54)[C@H](O)[C@@H]3O)[C@@H]2O)[C@@H]1O (some centres undefined) |
| 2.2e-08 | 1e-05 | Nc1ncnc2c1ncn2[C@@H]1O[C@H](COP(=O)(O)O[C@@H]2[C@H](O)[C@@H](COP(=O)(O)O[C@@H]3[C@H](O)[C@@H](COP(=O)(O)O[C@@H]4[C@H](O)[C@@H](CO)O[C@H]4n4cnc5c(N)ncnc54)O[C@H]3n3cnc4c(N)ncnc43)O[C@H]2n2cnc3c(N)ncnc32)[C@@H](O)[C@H]1O |
| 8e-07 | > 0.0001 | Nc1ncnc2c1ncn2[C@@H]1O[C@H](COP(=O)(O)O[C@@H]2[C@H](O)[C@@H](COP(=O)(O)O[C@@H]3[C@H](O)[C@@H](CO)O[C@H]3n3cnc4c(N)ncnc43)O[C@H]2n2cnc3c(N)ncnc32)[C@@H](O)[C@H]1O |
| 8e-10 | 1e-06 | Nc1ncnc2c1ncn2[C@@H]1O[C@H](COP(=O)(O)O[C@@H]2[C@H](O)[C@@H](COP(=O)(O)O[C@@H]3[C@H](O)[C@@H](COP(=O)(O)O)O[C@H]3n3cnc4c(N)ncnc43)O[C@H]2n2cnc3c(N)ncnc32)[C@@H](O)[C@H]1O (stereo in doubt; 2) |
